This is an account of results in ChEMBL document CHEMBL1122210, “(2-Chloroethyl)nitrosourea congeners of amino acid amides” (J Med Chem, 1982).

In data set [1] the test system is L1210. The experiment in a line: Tested for Maximal effective dose against mouse leukemia L1210 cells. It is filed as functional. In outline: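 Male BDF1 hybrid mice inoculated ip with 10⁶ L1210 lymphoid leukemia cells; compounds in distilled water given ip once daily for 3 days starting 24 h after implantation (day 1). Percent ILS = 100(T/C-1) versus untreated tumor-bearing controls, counting 60-day survivors. Maximal effective dose recorded.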

The test system of data set [2] is L1210. The experiment in a line: Tested for Number of 60 days survivors per 5 treated mice against mouse leukemia L1210 cells. Format: functional. A digest of the protocol:
(§1)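 Male BDF1 hybrid mice inoculated ip with 10⁶ L1210 lymphoid leukemia cells; compounds dissolved in distilled water, given ip once daily for 3 days starting 24 h after implantation (day 1). %ILS = 100(T/C−1) versus untreated tumor-bearing controls, counting 60-day survivors; 60-day survivors tallied per treated group.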

Data set [3] has as its system L1210. As to the kind of experiment: Tested for ratio of maximal effective dose/the dose which gives 30% ILS against mouse leukemia L1210 cells. It is filed as cell-based. A digest of the protocol: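 In the L1210 model (male BDF1 mice, 10⁶ cells ip, ip dosing in distilled water once daily on days 1–3), therapeutic index is the maximal effective dose divided by the dose giving 30% ILS. ILS = 100(T/C-1), 60-day survivors included.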

In data set [4] the test system is L1210. The experiment in a line: Tested for Mean survival days against mouse leukemia L1210 cells. Format: functional. In outline: as §1
The subject of data set [5] is L1210. The experiment in a line: Tested for Percent increase in life span against mouse leukemia L1210 cells. Format: functional. In outline: as §1
Data set [6] can be described thus: Tested in vitro for Half- life period of the compound. Format: ADME.
A short description of data set [7]: Tested for the toxicity after ip administration in SLC-BDF1 male mice. The note with it: SLC-BDF1, mouse, in vivo. It is filed as organism-based. In outline: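 SLC-BDF1 male mice, 5 weeks old, six per group, single intraperitoneal injection; deaths observed for 21 days; LD50 with 95% fiducial limits by the Litchfield-Wilcoxon method.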
The nature of data set [8]: Tested for the toxicity after iv administration in SLC-BDF1 male mice. Format: organism-based. Conditions: SLC-BDF1, mouse, in vivo. In outline: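 SLC-BDF1 male mice, 5 weeks old, six per group, single intravenous injection; deaths observed for 21 days; LD50 with 95% fiducial limits by the Litchfield-Wilcoxon method.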

Take `NC(=O)C(Cc1ccc(O)cc1)NC(=O)N(CCCl)N=O` (centres undefined): in the data set on L1210 [1], the maximal effective dose stood at 16 mg/kg/day. This compound showed a Survivors with L1210 [2] of 2. Moreover, the Therapeutic index with L1210 [3] is given as 10. In addition, the Mean survival days with L1210 [4] is on record as above 35.4. Also, the ILS (commonly how much longer treated animals lived than controls) in the data set on L1210 [5] was above 342.5%.
As for `CC(O)C(NC(=O)N(CCCl)N=O)C(N)=O` (centres undefined), the maximal effective dose in the data set on L1210 [1] was 8 mg/kg/day. In addition, the Survivors in the data set on L1210 [2] is recorded as 5. The Therapeutic index with L1210 [3] came to 40. The same compound gave a Mean survival days in the data set with L1210 [4] above 60. For the same compound, the half-life (as a rule, the time in which the quantity being followed falls by half) in data set [6] amounted to 23.3 min. The same compound displayed an increase in lifespan (ILS) with L1210 [5] above 757.1%.
Compound `NC(=O)CNC(=O)N(CCCl)N=O` displayed a maximal effective dose with L1210 [1] of 16 mg/kg/day. Further, the values for the LD50 in data set [7] and in data set [8] were 21.2 mg/kg and 22.4 mg/kg, respectively. In the data set with L1210 [2], this compound showed a Survivors of 5. Moreover, in the data set with L1210 [3], the Therapeutic index was 36.4. The compound also showed a Mean survival days in the data set on L1210 [4] above 60. Moreover, the half-life in data set [6] is 44 min. In the data set on L1210 [5], this compound gave an ILS above 679.2%.
Compound `CC(NC(=O)N(CCCl)N=O)C(N)=O` (centres undefined) had a maximal effective dose with L1210 [1] of 8 mg/kg/day. In the data set with L1210 [2], this compound showed a Survivors of 5. In the data set with L1210 [3], the Therapeutic index was 14.3. The compound also returned a Mean survival days with L1210 [4] above 60. The compound further registered a half-life in data set [6] of 37 min. This compound also gave an increase in life span (ILS) in the data set on L1210 [5] above 710.8%.
Regarding `NC(=O)C(Cc1ccccc1)NC(=O)N(CCCl)N=O` (centres undefined), in the data set with L1210 [1], the maximal effective dose worked out at 32 mg/kg/day. Moreover, in the data set with L1210 [2], the Survivors is on record as 1. Moreover, the Therapeutic index in the data set on L1210 [3] amounted to 3.8. In the data set on L1210 [4], this compound had a Mean survival days above 38.2. Moreover, the half-life in data set [6] worked out at 49.9 min. Further, in the data set with L1210 [5], the increase in life span (ILS) is above 445.7%.
Turning to `NC(=O)CCCNC(=O)N(CCCl)N=O`, in the data set with L1210 [1], the maximal effective dose was found to be 16 mg/kg/day. The compound also displayed a Survivors with L1210 [2] of 5. Moreover, the Therapeutic index in the data set on L1210 [3] was determined as 7.3. Moreover, in the data set with L1210 [4], the Mean survival days is given as above 60. The half-life in data set [6] came out at 72.5 min. The same compound showed an ILS in the data set on L1210 [5] above 733.3%.
Consider `CSCCC(NC(=O)N(CCCl)N=O)C(N)=O` (centres undefined), for which the maximal effective dose in the data set on L1210 [1] worked out at 16 mg/kg/day. Also, in the data set with L1210 [2], the Survivors worked out at 0. Besides, the Therapeutic index with L1210 [3] is listed as 5.9. Further, the Mean survival days in the data set on L1210 [4] is reported as 27.2. The compound also yielded a half-life in data set [6] of 38.1 min. Also, the ILS in the data set with L1210 [5] stood at 277.8%.
In the data set with L1210 [1], `NC(=O)CCNC(=O)N(CCCl)N=O` displayed a maximal effective dose of 16 mg/kg/day. Besides, in the data set on L1210 [2], the Survivors was found to be 5. Besides, the Therapeutic index in the data set on L1210 [3] was determined as 15.2. This compound also gave a Mean survival days in the data set on L1210 [4] above 60. This compound had a half-life in data set [6] of 61 min. This compound yielded an increase in lifespan (ILS) with L1210 [5] above 733.3%.
Compound `CC(C)CC(NC(=O)N(CCCl)N=O)C(N)=O` (centres undefined) gave a maximal effective dose in the data set with L1210 [1] of 24 mg/kg/day. This compound also had a Survivors with L1210 [2] of 5. Further, the Therapeutic index in the data set with L1210 [3] was determined as 11.4. The Mean survival days in the data set on L1210 [4] is above 60. The compound further displayed a half-life in data set [6] of 48.3 min. The increase in life span (ILS) with L1210 [5] was above 757.1%.
In the data set with L1210 [1], `NC(=O)C(CO)NC(=O)N(CCCl)N=O` (centres undefined) returned a maximal effective dose of 8 mg/kg/day. Besides, the Survivors in the data set with L1210 [2] is 5. Also, in the data set with L1210 [3], the Therapeutic index came out at 40. This compound registered a Mean survival days in the data set on L1210 [4] above 60. The compound further yielded a half-life in data set [6] of 19.8 min. This compound also returned an ILS with L1210 [5] above 757.1%.
`NC(=O)C1CCCN1C(=O)N(CCCl)N=O` (centres undefined): the maximal effective dose with L1210 [1] came out at 64 mg/kg/day. The LD50 (as a rule, the dose expected to kill half of the subjects tested) in data set [7] came to 220 mg/kg; in data set [8], 195 mg/kg. In the data set on L1210 [2], this compound came in with a Survivors of 1. For the same compound, in the data set with L1210 [3], the Therapeutic index was 5.6. Further, the Mean survival days in the data set with L1210 [4] is reported as above 25.2. This compound also came in with a half-life in data set [6] of 295 min. This compound gave an ILS in the data set with L1210 [5] above 250%.
Consider `CC(C)C(NC(=O)N(CCCl)N=O)C(N)=O` (centres undefined), for which, in the data set with L1210 [1], the maximal effective dose amounted to 8 mg/kg/day. For the same compound, the Survivors with L1210 [2] is listed as 5. Moreover, in the data set with L1210 [3], the Therapeutic index is 15.7. The compound also gave a Mean survival days in the data set with L1210 [4] above 60. This compound gave a half-life in data set [6] of 44.5 min. This compound also gave an ILS with L1210 [5] above 757.1%.
Turning to `NC(=O)CC(NC(=O)N(CCCl)N=O)C(N)=O` (centres undefined), in the data set on L1210 [1], the maximal effective dose was determined as 8 mg/kg/day. The compound further returned a Survivors with L1210 [2] of 2. Moreover, the Therapeutic index in the data set on L1210 [3] is listed as 15.7. The compound also returned a Mean survival days in the data set on L1210 [4] above 42.8. The compound also registered a half-life in data set [6] of 32.1 min. This compound also displayed an ILS in the data set on L1210 [5] above 494.4%.
In turn, `CN(CC(N)=O)C(=O)N(CCCl)N=O` [SARCNU] returned a maximal effective dose in the data set with L1210 [1] of 225 mg/kg/day. For the same compound, the median lethal dose (LD50) in data set [7] is 392 mg/kg; in data set [8], 427 mg/kg. In the data set on L1210 [2], this compound yielded a Survivors of 5. Also, the Therapeutic index with L1210 [3] was 15.5. This compound showed a Mean survival days in the data set on L1210 [4] above 60. The same compound returned a half-life in data set [6] of 330 min. This compound yielded an ILS in the data set with L1210 [5] above 710%.
